Where two headings read alike, the source gives them in different places. Bounds are passed on as bounds.

The target of data set [1] is T1, recombinant human NAT2 (Homo sapiens, UniProt P11245).
T1 sequence (P11245 1-290): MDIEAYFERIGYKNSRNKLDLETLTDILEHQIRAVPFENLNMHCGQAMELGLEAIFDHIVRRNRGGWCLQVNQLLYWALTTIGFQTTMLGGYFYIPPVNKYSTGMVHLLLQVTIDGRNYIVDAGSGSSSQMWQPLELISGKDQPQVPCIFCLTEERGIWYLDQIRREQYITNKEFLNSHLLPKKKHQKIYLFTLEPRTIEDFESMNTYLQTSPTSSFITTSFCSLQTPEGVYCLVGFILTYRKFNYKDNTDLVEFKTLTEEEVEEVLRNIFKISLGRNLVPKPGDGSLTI
As to the kind of experiment: Recombinant human NAT2. The class given is biochemical. As to conditions: for inhibition of human NAT2: at concentrations up to 2 mM. A digest of the protocol:
(§1)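 Lysates of S. pombe stably expressing recombinant human NAT1 (10 μM PABA) or NAT2 (10 μM SMZ) were run with 100 μM acetyl-CoA over a test-compound concentration series. Substrate and N-acetylated product were separated and measured by HPLC. IC50 came from nonlinear regression, reported as mean ± SEM (n=3).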

For data set [2], the target named is T2, NAT1 (Homo sapiens, UniProt P18440).
T2 sequence (P18440 1-290): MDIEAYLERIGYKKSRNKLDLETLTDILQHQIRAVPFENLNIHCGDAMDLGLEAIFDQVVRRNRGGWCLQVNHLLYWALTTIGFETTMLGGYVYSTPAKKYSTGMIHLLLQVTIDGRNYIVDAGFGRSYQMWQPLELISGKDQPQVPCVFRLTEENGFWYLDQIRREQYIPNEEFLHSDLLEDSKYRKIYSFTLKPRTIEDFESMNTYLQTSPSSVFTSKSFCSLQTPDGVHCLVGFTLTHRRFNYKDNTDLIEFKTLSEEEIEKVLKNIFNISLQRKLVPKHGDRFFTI
As to the kind of experiment: Recombinant human NAT1. The following applies: for fold less potent than compound 10 towards recombinant human NAT1: in vitro IC50 comparison; for IC50 NAT2/IC50 NAT1: ratio; for IC50 NAT2/IC50 NAT1 / fold lower IC50 for NAT1 versus NAT2: PABA (NAT1) vs SMZ (NAT2). The class given is biochemical. The procedure, abridged: as §1

Data set [3] has as its system NAT2. As to the kind of experiment: SMZ N-acetylation in situ in cryopreserved human hepatocytes. The class given is cell-based. The following applies: 50 μM SMZ, 24 hr, concentrations up to 200 μM. A digest of the protocol: (§2)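 Cultured cryopreserved human hepatocytes from five donors, all of intermediate NAT2 acetylator genotype, were incubated for 24 hr with 50 μM PABA or SMZ plus varying test-compound concentrations. Parent substrates and N-acetylated metabolites were separated and quantified by HPLC. Each point is the mean ± SEM over the 5 samples.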

The test system of data set [4] is human NAT1. Description: Reversibility of NAT1 inhibition in primary hepatocytes. The class given is cell-based. The following applies: 100 or 200 μM for 1 hr, removed, then 10 μM PABA for 5 hr.
The target in data set [5] is T3, human NAT1 expressed in CHO cells (Homo sapiens, UniProt P18440).
T3 sequence (P18440 1-290): T2 sequence (P18440 1-290)
Description: N-acetylation in situ in UV5 CHO cells expressing human NAT1 and CYP1A1. The class given is cell-based. A digest of the protocol:
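UV5 CHO cells (nucleotide excision repair-deficient, XPD mutant) stably transfected with human CYP1A1 and NAT1*4 were plated 24 hr beforehand. Medium was then replaced with α-MEM containing 10 μM PABA or ABP plus test compound. After 2 hr, medium was sampled and N-acetylation quantified by HPLC. Mean ± SD of 3 experiments; IC50 by nonlinear regression.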

Data set [6] deals with MDA-MB-231 cells. As to the kind of experiment: CytoSelect cell invasion assay, MDA-MB-231. The class given is cell-based, human. The following applies: 24 hr, 0, 31.25, 62.5, 125 μM. The procedure, abridged: (§3)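 CytoSelect 24-well colorimetric invasion assay: 300,000 cells were seeded and allowed to invade toward medium containing 10% FBS for 24 hr with test compound present. Invasion was expressed as a percentage of the DMSO vehicle control. Mean ± SEM (n=3).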

For data set [7], the target named is T2, NAT1. As to the kind of experiment: PABA N-acetylation in situ in cryopreserved human hepatocytes. The class given is cell-based. A digest of the protocol: as §2
The subject of data set [8] is endogenous NAT1 in MCF-7 cells. Description: N-acetylation capacity in MCF-7 cells. The class given is cell-based, human. The following applies: 10 μM ABP or PABA, 4 hr. The procedure, abridged: (§4)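 Cells grown in DMEM with 10% FBS, penicillin and streptomycin at 37°C, 5% CO2, were taken to confluence. They were then exposed for 4 hr at 37°C to medium with 10 μM ABP or PABA and test compound. Collected medium was acidified with 1/10 volume 1 M acetic acid and spun at 13,000 g for 10 min. The supernatant was analysed by HPLC for N-acetyl products; n=3, mean ± SEM.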

Data set [9] deals with endogenous NAT1 in MDA-MB-231 cells. Description: N-acetylation capacity in MDA-MB-231 cells. The class given is cell-based, human. As to conditions: 10 μM ABP or PABA, 4 hr. A digest of the protocol: as §4
The subject of data set [10] is MCF-10A cells. As to the kind of experiment: AlamarBlue cell viability and proliferation, MCF-10A. The class given is cell-based, human. A digest of the protocol: (§5)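 Cells were seeded in 96-well plates and left 24 hr. They were then treated with test compound (0–250 μM) in their own medium for up to 144 hr: MEBM with supplements for MCF-10A, DMEM with 10% FBS for MDA-MB-231. AlamarBlue (1/10 culture volume) was added 1 hr before each time point at 37°C, then fluorescence read (ex 570, em 580 nm). Mean ± SEM (n=4).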

The subject of data set [11] is MDA-MB-231 cells. As to the kind of experiment: AlamarBlue cell viability and proliferation, MDA-MB-231. The class given is cell-based, human. A digest of the protocol:
as §5

Data set [12] deals with T2, NAT1. The class given is biochemical. The following applies: ABP as substrate. A digest of the protocol:
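Recombinant human NAT1 or NAT2 expressed in Schizosaccharomyces pombe, assayed in yeast lysate with 10 μM ABP, 100 μM acetyl-CoA and test compound at 0–200 μM. Substrate and N-acetylated product were separated and quantified by HPLC. The value is the mean ± SD of 3 experiments, with IC50 for each isozyme from nonlinear regression.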

The subject of data set [13] is MCF-7 cells. Description: CytoSelect cell invasion assay, MCF-7. The class given is cell-based, human. As to conditions: 24 hr, 0, 31.25, 62.5, 125 μM. A digest of the protocol:
as §3

Data set [14] deals with NAT1. The following applies: cited from earlier work; for IC50: read-out: IC50 NAT1.
Setting [15] is: read-out: IC50 for NAT1, in vitro, recombinant in yeast, 10 μM PABA, 100 μM AcCoA, Mean ± SEM (n=3).

Take “1-(9,10-dihydro-8-hydroxy-9,10-dioxo-1-anthracenyl)4-ethyl ester [Analog 1]”: the “inhibition of human NAT2” value in data set [1] was “No inhibition”. In [2], the “fold less potent than compound 10 towards recombinant human NAT1” value was “over 100 fold” and the “IC50 NAT2/IC50 NAT1” value is above 11.7. Also, in data set [2] (setting [15]), the IC50 came to 171 ± 4.7 µM.
Take “9,10-dihydro-9,10-dioxo-1,2-anthracenediyl diethyl ester [Compound 10]”: the “inhibition of SMZ N-acetylation in cryopreserved human hepatocytes” value in [3] is given as “no inhibition”. The “reversibility of inhibition of PABA N-acetylation” value in data set [4] is “reversible”. The IC50 amounted to 81.6 ± 4.4 µM in data set [5] (read-out: in situ IC50, ABP N-acetylation in CHO cells, ABP as substrate); 118 ± 5 µM in data set [5] (read-out: in situ IC50, PABA N-acetylation in CHO cells, PABA as substrate); 158 ± 22 µM in data set [7] (read-out: IC50, PABA N-acetylation in cryopreserved human hepatocytes, 50 μM PABA, 24 hr, 5 hepatocyte samples of intermediate NAT2 acetylator genotype); 0.75 ± 0.2 µM in data set [2] (setting [15]); 113 µM in [10] (read-out: IC50 for cell proliferation, MCF-10A, 72 hr); 32 µM in [11] (read-out: IC50 for cell proliferation, MDA-MB-231, 72 hr). Also, in [6], the “cell invasion/migration, MDA-MB-231” value was “dose-dependent inhibition”. In data set [8], the “N-acetylation of PABA and ABP in MCF-7” value was “inhibited”. Further, in [9], the “N-acetylation of PABA and ABP in MDA-MB-231” value is given as “inhibited”. The “fold lower IC50 for NAT1 versus NAT2” value in data set [2] (in vitro) is on record as “over 100 fold”. In [2], the “IC50 NAT2/IC50 NAT1” value was 110. The “cell proliferation, MCF-10A” value in data set [10] (non-tumorigenic cell line, later time points) was “a decrease in cell proliferation was observed”. In addition, the “cell viability, MDA-MB-231” value in [11] (4-48 hr, 0-250 μM) was “did not decrease cell viability”. Further, in data set [11] (72 and 144 hr), the “cell proliferation, MDA-MB-231” value is reported as “dose-dependent decrease”. Also, in data set [12], the “fold lower IC50 for NAT1 versus NAT2, ABP N-acetylation” value is “over 50 fold”. The “cell invasion/migration, MCF-7” value in data set [13] is listed as “dose-dependent inhibition”.
On to “9,10-dihydro-9,10-dioxo-1,8-anthracenediyl diethyl ester [Analog 2]”, for which the “inhibition of human NAT2” value in [1] is “No inhibition”. Further, in [2], the “fold less potent than compound 10 towards recombinant human NAT1” value was “over 100 fold” and the “IC50 NAT2/IC50 NAT1” value is recorded as above 21.3. Also, the IC50 in data set [2] (setting [15]) amounted to 94 ± 6.8 µM.
Take `O=C1NC(=S)S/C1=C/c1cc(I)c(O)c(I)c1` [(5E)-[5-(4-hydroxy-3,5-diiodobenzylidene)-2-thioxo-1,3-thiazolidin-4-one]: in data set [14], the “fold more selective for NAT1 than NAT2” value was 25 fold and the IC50 is 0.732 µM.
In the case of `O=C1NC(=S)S/C1=C\c1ccccc1O` [(Z)-5-(2-hydroxybenzylidene)-2-thioxothiazolidin-4-one], the IC50 in data set [14] was 101 µM.
For the compound `O=C1c2ccccc2C(=O)c2c1ccc(O)c2O` [Analog 3 (Alizarin), 1,2-dihydroxyanthraquinone], the IC50 in data set [1] was found to be 98.6 ± 9.4 µM; in data set [7] it was 70 ± 1.4 µM; in data set [2], 0.886 ± 0.0895 µM. Further, the “fold lower IC50 for NAT1 versus NAT2” value in data set [2] (in vitro) is “over 100 fold”. The “IC50 NAT2/IC50 NAT1” value in [2] was found to be 113.

The record behind these values is article PMC8837702 (Archives of toxicology, 2021).
